Assay results: paper PMC3062473 (ChemMedChem, 2010)

Assays:
caspase 1 [1] = target: T1, caspase 1 (Homo sapiens, UniProt P29466); assay: Reaction Biology caspase panel; assay type: biochemical; conditions: read-out: Caspase 1 IC50; (Z-LEHD)2-R110 substrate; three separate experiments
T1 sequence (P29466 120-297 limits assumed): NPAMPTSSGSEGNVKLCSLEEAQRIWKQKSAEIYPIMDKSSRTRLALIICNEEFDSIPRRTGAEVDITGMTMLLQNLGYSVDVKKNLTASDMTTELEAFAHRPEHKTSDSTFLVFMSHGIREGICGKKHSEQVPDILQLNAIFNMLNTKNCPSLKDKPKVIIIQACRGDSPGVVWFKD
T1 sequence (P29466 317-404 limits assumed): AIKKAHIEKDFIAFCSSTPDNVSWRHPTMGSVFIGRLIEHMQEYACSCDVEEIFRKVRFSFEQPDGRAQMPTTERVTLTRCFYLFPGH

Caspase 8 [2] = target: T2, Caspase 8 (Homo sapiens, UniProt Q14790); assay: Reaction Biology caspase panel; assay type: biochemical; conditions: read-out: Caspase 8 IC50; (Z-LEHD)2-R110 substrate; three separate experiments
Caspase 9 = target: T3, Caspase 9 (Homo sapiens, UniProt P55211); assay: Reaction Biology caspase panel; assay type: biochemical; conditions: read-out: Caspase 9 IC50; (Z-LEHD)2-R110 substrate; three separate experiments
T3 sequence (P55211 1-315 limits assumed): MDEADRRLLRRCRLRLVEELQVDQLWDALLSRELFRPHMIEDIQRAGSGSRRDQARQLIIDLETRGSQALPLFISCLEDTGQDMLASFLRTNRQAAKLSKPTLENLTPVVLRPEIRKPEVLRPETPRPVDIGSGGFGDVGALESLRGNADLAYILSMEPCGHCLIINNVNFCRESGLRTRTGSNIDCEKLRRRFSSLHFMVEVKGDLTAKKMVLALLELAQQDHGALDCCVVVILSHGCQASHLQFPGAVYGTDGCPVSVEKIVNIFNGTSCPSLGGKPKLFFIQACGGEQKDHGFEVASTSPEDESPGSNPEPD
T3 sequence (P55211 331-416 limits assumed): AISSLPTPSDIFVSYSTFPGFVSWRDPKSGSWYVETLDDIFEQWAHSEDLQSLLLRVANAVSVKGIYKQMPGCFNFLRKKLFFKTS

[3] = Aqueous degradation study by LCMS over 96 hours; assay type: physicochemical; conditions: up to 96 hours
[4] = Plasma protein binding, equilibrium dialysis in 100% plasma; assay type: in vitro ADME, human; conditions: human plasma, 100% plasma, equilibrium dialysis
Microsomal stability = assay type: in vitro ADME, human; conditions: human, liver microsomes
Summary of the method: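 Human microsomal stability, profiled by a contract lab alongside internal control compounds. Includes minus-NADPH and minus-compound control incubations.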

caspase 1 [5] = target: T1, caspase 1; conditions: read-out: Ki caspase 1; cited from earlier work
Caspase 4 = target: T4, Caspase 4 (Homo sapiens, UniProt P49662); conditions: read-out: Ki caspase 4; cited from earlier work
T4 sequence (P49662 81-270 limits assumed): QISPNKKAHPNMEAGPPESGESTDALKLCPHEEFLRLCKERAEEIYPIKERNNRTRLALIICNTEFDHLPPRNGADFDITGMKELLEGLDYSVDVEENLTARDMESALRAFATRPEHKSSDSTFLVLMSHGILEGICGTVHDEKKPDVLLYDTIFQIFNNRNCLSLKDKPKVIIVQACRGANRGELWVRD
T4 sequence (P49662 290-377 limits assumed): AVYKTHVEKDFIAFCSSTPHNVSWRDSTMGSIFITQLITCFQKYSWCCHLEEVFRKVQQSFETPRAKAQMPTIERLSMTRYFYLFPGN

Caspase 8 [6] = target: T2, Caspase 8; conditions: read-out: Ki caspase 8; cited from earlier work
Caspase 3 = target: T5, Caspase 3 (Homo sapiens, UniProt P42574); conditions: cited from earlier work
T5 sequence (P42574 29-175 limits assumed): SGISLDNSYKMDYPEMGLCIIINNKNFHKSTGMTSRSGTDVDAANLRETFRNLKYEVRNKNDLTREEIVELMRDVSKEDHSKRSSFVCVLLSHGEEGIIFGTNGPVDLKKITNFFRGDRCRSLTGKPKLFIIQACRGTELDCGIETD
T5 sequence (P42574 176-277 limits assumed): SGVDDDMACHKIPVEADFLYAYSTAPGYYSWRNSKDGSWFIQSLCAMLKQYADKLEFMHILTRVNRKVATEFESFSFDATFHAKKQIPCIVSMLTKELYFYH

granzyme B = conditions: cited from earlier work
cathepsin B = conditions: cited from earlier work
trypsin = conditions: cited from earlier work

T2 sequence (Q14790 217-374 limits assumed): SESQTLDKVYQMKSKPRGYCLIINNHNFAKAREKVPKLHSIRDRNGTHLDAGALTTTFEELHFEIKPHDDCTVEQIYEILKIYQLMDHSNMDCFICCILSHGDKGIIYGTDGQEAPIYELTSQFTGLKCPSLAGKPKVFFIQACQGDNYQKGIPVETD
T2 sequence (Q14790 385-479 limits assumed): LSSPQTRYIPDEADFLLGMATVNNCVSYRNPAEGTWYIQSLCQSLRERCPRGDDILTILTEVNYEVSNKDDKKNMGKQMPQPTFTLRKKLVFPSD

IC50 (caspase 1 [1]): 0.204 nM | IC50 (Caspase 8 [2]): 3.3 nM | IC50 (Caspase 9): 5.07 nM | aqueous stability (in words) ([3]; acidic (pH 2)): very stable | aqueous stability (in words) ([3]; basic (pH 8)): moderate | aqueous stability (in words) ([3]; neutral (pH 7)): very stable | Protein Binding fraction unbound [4]: 0.420 | Microsomal Stability CLint (Microsomal stability): 6.72 μL/min/mg protein | Microsomal Stability t1/2 (Microsomal stability): 3.43 h
Compound: CC(C)(C)[C@H](NC(=O)c1ccc(N)c(Cl)c1)C(=O)N1CCC[C@H]1C(=O)N[C@H](C=O)CC(=O)O [Compound 2b, reference compound]
Ki (caspase 1 [5]): < 1 nM | Ki (Caspase 4): < 1 nM | Ki (Caspase 8 [6]): 100 nM | activity against caspase 3 (Caspase 3): little activity | activity against granzyme B (granzyme B): little activity | activity against cathepsin B (cathepsin B): little activity | activity against trypsin (trypsin): little activity
